Results on 18 compounds are retold here after ChEMBL document CHEMBL2417505, “Discovery of 7-azaindole based anaplastic lymphoma kinase (ALK) inhibitors: wild type and mutant (L1196M) active compounds with unique binding mode” (Bioorg Med Chem Lett, 2013).

The subject of one assay is KARPAS-299. The assay can be described thus: Cytotoxicity against human KARPAS299 cells after 72 hrs by XTT assay. It counts as functional, cell-based. Particulars: KARPAS-299, 72 h.
Assay [1] concerns the target T1, ALK tyrosine kinase receptor (Homo sapiens, UniProt Q9UM73). The assay can be described thus: Inhibition of wild type human recombinant ALK after 30 mins by TR-FRET assay. (In general: TR-FRET usually uses a lanthanide donor and a delayed reading to cut background.)
Target sequence in this assay (Q9UM73 whole entry): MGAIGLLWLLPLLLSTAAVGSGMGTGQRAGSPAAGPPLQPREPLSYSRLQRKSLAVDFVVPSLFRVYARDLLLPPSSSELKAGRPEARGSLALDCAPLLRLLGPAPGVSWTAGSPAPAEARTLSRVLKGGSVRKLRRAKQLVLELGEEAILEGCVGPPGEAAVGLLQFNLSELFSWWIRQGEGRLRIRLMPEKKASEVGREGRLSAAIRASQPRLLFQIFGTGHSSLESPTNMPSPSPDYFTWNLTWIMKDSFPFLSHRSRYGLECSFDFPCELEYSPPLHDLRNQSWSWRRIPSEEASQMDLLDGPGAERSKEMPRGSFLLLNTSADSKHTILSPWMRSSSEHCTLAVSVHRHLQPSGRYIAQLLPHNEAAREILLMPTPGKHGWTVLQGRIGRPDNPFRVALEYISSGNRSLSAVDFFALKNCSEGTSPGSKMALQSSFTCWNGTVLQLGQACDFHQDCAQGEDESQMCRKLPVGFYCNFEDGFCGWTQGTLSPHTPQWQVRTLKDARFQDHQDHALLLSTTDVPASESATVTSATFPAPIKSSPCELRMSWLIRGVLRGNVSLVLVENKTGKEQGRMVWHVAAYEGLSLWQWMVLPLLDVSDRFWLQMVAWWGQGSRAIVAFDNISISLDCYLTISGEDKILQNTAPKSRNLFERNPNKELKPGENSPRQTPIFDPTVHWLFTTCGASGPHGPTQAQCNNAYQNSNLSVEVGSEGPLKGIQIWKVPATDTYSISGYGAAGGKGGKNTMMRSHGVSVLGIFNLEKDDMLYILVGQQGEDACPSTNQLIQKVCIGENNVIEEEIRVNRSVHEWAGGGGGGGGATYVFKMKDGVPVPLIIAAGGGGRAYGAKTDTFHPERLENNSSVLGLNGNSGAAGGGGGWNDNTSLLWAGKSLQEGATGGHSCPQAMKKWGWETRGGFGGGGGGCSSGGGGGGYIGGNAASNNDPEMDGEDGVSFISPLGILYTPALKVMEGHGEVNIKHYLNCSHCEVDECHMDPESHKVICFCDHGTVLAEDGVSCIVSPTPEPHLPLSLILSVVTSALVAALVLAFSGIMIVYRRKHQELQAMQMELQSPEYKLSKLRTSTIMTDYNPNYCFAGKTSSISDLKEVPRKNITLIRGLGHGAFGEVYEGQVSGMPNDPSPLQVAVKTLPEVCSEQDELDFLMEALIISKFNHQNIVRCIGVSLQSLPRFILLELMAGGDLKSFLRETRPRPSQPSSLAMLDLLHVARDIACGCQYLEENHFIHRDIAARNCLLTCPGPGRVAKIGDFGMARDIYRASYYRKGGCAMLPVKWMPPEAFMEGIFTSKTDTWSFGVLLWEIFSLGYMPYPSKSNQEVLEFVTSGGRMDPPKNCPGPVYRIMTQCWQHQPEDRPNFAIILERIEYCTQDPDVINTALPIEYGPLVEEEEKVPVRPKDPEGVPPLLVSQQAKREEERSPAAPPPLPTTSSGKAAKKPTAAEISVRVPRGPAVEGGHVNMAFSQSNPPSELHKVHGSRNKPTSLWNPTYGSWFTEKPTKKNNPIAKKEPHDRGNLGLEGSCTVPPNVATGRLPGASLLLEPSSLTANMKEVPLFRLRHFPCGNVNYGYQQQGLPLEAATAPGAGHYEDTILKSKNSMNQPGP
The species entered for another assay is Homo sapiens. Description: Selectivity ratio of IC50 for aurora A kinase (unknown origin) to IC50 for human recombinant ALK.
Assay [2] deals with ALK tyrosine kinase receptor (Homo sapiens, UniProt Q9UM73, L1196M). Description: Inhibition of human ALK L1196M mutant after 30 mins by TR-FRET assay. The gist of the method:
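L1196M mutant ALK enzyme run in TR-FRET as for wild type (HEPES pH 7.1 buffer, ULight poly-GT substrate, Eu anti-phosphotyrosine detection, 30 min reaction) but with 0.5µM ATP; IC50.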

Assay [3] deals with T2, Aurora kinase A (Homo sapiens) (UniProt O14965).
T2 sequence (whole entry): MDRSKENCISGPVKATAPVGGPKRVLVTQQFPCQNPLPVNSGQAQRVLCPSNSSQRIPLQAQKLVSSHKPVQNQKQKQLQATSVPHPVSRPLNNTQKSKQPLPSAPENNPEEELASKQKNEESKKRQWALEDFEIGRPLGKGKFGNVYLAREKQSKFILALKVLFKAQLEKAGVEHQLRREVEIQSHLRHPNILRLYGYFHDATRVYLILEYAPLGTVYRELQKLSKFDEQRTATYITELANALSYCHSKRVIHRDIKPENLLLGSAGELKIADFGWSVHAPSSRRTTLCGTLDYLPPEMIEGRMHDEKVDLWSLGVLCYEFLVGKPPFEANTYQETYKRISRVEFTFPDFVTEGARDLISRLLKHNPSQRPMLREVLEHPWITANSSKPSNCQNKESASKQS
The assay can be described thus: Inhibition of aurora A kinase (unknown origin) at 100 nM.

Assay [4] has as its target Cyclin-dependent kinase 2 (Homo sapiens) (UniProt P24941). The assay can be described thus: Inhibition of CDK2 (unknown origin) at 100 nM.
The target in assay [5] is Macrophage-stimulating protein receptor (Homo sapiens) (UniProt Q04912). The assay can be described thus: Inhibition of RON (unknown origin) at 100 nM.
The target in assay [6] is Vascular endothelial growth factor receptor 2 (Homo sapiens) (UniProt P35968). Description: Inhibition of KDR (unknown origin) at 100 nM.
Sequence of Vascular endothelial growth factor receptor 2 (Homo sapiens) (P35968 whole entry): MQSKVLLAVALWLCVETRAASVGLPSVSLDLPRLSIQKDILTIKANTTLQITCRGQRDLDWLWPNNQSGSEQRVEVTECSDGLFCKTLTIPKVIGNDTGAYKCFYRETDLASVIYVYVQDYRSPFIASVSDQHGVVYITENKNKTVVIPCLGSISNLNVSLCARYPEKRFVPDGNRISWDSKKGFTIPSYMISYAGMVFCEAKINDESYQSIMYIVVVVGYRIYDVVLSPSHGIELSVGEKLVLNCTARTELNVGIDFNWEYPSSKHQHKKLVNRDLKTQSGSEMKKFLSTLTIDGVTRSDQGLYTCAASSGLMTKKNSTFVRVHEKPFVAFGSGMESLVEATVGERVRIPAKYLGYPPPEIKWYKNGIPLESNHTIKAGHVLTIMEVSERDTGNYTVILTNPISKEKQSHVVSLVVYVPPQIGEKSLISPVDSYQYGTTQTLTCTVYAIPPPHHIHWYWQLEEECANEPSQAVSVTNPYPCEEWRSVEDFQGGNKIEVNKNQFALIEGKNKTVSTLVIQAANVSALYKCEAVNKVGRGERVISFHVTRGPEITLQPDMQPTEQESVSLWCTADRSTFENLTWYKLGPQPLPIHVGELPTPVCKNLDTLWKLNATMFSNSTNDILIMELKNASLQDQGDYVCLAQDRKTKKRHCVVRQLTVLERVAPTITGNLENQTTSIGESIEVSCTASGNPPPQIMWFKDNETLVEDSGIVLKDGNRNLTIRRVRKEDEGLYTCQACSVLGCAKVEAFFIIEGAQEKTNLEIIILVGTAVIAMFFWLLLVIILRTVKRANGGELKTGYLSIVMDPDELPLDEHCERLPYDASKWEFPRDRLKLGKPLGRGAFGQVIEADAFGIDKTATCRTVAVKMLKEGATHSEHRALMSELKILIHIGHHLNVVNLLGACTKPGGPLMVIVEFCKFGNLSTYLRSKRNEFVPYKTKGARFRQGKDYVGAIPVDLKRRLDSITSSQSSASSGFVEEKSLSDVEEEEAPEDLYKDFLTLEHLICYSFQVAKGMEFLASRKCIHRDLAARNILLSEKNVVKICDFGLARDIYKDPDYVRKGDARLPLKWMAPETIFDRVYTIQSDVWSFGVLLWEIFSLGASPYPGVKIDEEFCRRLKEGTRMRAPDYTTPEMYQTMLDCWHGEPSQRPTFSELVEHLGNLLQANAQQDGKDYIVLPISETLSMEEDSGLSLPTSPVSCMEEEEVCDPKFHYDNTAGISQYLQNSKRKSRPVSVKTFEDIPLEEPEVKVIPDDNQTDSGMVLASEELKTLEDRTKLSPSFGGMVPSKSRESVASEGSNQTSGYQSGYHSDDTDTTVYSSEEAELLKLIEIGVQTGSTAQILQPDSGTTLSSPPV
Assay [7] addresses Fibroblast growth factor receptor 1 (Homo sapiens) (UniProt P11362). The assay can be described thus: Inhibition of FGFR1 (unknown origin) at 100 nM.
Assay [8] addresses Hepatocyte growth factor receptor (Homo sapiens) (UniProt P08581). The assay can be described thus: Inhibition of c-Met (unknown origin) at 100 nM.
Assay [9] deals with T1, ALK tyrosine kinase receptor. The assay can be described thus: Inhibition of ALK in human KARPAS299 cells assessed as phosphorylated Stat3 level after 6 hrs by Western blotting analysis. It counts as cell-based, KARPAS-299. The gist of the method:
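Karpas 299 cells (4 × 10^5) treated 6 h at set concentrations, with crizotinib at 10 μM as positive control; lysed in RIPA, 30 µg lysate run on 10% SDS-PAGE, PVDF blot probed for phospho-Stat3 (Tyr705) and total Stat3; ECL detection; IC50 from blot densitometry.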
Target sequence in this assay (Q9UM73 whole entry): as the sequence (Q9UM73 whole entry) above
On the technique in general: In western blotting, separated proteins are transferred to a membrane and probed.

The target is the same in assay [10]. The assay can be described thus: Inhibition of ALK in human KARPAS299 cells assessed as phosphorylated ALK level. Particulars: for inhibition: KARPAS-299.

Sequence of ALK tyrosine kinase receptor (Homo sapiens, UniProt Q9UM73, L1196M) (Q9UM73 19-1620 L1196M limits assumed): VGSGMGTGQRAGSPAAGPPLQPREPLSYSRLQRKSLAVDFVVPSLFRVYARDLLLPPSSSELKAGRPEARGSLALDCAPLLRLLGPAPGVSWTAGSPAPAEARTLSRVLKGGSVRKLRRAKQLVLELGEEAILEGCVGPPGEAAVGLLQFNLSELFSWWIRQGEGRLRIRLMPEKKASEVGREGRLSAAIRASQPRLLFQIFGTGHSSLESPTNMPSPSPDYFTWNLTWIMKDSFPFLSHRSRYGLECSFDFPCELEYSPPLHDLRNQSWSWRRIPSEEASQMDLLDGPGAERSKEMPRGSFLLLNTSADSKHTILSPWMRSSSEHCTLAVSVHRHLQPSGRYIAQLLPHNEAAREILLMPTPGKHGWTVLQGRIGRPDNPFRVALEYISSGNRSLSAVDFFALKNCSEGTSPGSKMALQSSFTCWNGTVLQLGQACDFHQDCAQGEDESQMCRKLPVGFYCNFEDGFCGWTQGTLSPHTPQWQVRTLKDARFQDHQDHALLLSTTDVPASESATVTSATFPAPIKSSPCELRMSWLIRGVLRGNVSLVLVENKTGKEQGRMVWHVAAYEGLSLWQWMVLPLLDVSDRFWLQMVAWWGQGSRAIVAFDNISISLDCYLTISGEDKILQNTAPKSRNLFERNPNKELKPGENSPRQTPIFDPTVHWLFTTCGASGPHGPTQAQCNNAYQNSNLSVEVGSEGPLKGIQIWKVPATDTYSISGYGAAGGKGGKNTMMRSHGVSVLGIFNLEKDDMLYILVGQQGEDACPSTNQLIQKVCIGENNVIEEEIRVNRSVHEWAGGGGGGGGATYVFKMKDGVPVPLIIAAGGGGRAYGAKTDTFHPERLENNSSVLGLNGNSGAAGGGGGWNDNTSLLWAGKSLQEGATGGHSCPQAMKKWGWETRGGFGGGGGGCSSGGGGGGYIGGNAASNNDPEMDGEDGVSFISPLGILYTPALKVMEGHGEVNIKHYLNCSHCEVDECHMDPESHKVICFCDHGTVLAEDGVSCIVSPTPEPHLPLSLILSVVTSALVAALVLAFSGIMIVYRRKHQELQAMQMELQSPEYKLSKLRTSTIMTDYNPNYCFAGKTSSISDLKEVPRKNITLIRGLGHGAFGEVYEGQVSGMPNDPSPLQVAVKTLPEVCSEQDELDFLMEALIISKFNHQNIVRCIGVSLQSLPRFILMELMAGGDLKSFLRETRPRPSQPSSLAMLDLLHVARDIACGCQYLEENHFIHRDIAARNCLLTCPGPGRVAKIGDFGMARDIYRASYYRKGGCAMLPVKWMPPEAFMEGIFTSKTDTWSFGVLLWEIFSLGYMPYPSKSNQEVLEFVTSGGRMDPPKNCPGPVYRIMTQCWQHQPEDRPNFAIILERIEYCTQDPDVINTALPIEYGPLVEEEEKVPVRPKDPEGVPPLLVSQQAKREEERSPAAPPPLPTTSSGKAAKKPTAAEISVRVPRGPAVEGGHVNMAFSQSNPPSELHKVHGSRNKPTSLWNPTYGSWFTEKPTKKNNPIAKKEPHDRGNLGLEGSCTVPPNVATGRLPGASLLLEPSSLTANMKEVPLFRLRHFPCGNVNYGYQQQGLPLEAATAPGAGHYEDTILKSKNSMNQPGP

Broadly, the IC50 is the midpoint of a concentration-inhibition curve. For the compound `Cn1cc(-c2cnc3[nH]cc(-c4cnn(Cc5cccc([N+](=O)[O-])c5)c4)c3c2)cn1`, the values for the half-maximal inhibitory concentration (IC50) (in the assay on KARPAS-299; in assay [1]) were 1850 nM and 70 nM, respectively.
On to `Cc1nn(Cc2cc(F)cc(F)c2)c(C)c1-c1c[nH]c2ncc(-c3cnn(C)c3)cc12`, for which the IC50 in assay [1] was 26 nM; in [2], 310 nM. Besides, the Ratio IC50 in the assay filed under Homo sapiens is 30.
As a reminder, the inhibition is the share of the control response that was lost under treatment. For the compound `Cn1cc(-c2cnc3[nH]cc(-c4cnn(Cc5cc(F)cc(F)c5)c4)c3c2)cn1`, the IC50 in the assay with KARPAS-299 came to 664 nM; in assay [1], 6 nM; in assay [2] it was 47 nM. Also, the inhibition in assay [3] stood at 74%.
In the case of `Cn1cc(-c2cnc3[nH]cc(-c4cnn(Cc5ccccc5)c4)c3c2)cn1`, the IC50 came out at 3000 nM in the assay with KARPAS-299, 90 nM in [1] and 141 nM in assay [2]. For the same compound, the inhibition in [4] was found to be 41%; in [5] it was 21%; in [6] it was 28%; in assay [7], 14%; in assay [3] it was 84%; in [8], 7%.
Regarding `Cn1cc(-c2cnc3[nH]cc(-c4cnn(Cc5cccc(Cl)c5)c4)c3c2)cn1`, the IC50 was found to be 986 nM in [9]; 855 nM in the assay on KARPAS-299; 3120 nM in assay [10]; 30 nM in [1]; 143 nM in assay [2]. Also, the inhibition result in assay [10] is “Dose-dependent effect”; in [3] it was 87%.
On to `Cc1nn(Cc2cccc(F)c2)cc1-c1c[nH]c2ncc(-c3cnn(C)c3)cc12`, for which the IC50 in [1] is 6 nM; in assay [2], 56 nM. In the assay listed under Homo sapiens, the Ratio IC50 was determined as 6.
In the case of `Cn1cc(-c2cnc3[nH]cc(-c4cnn(Cc5cccc(C(F)(F)F)c5)c4)c3c2)cn1`, the IC50 with KARPAS-299 was found to be 1010 nM; in [1] it was 247 nM; in assay [2], 465 nM. Moreover, in [3], the inhibition amounted to 84%.
In the case of `Cn1cc(-c2cnc3[nH]cc(-c4cnn(Cc5cccc(N)c5)c4)c3c2)cn1`, the IC50 in the assay on KARPAS-299 came out at 3630 nM; in assay [1], 28 nM.
With `Cn1cc(-c2cnc3[nH]cc(-c4cnn(Cc5cccc(F)c5)c4)c3c2)cn1`, the IC50 was 138 nM in assay [9]; 466 nM in the assay with KARPAS-299; 219 nM in assay [10]; 5.6 nM in assay [1]; 35 nM in [2]. Also, the inhibition result was “Dose-dependent effect” in assay [10] and 84% in assay [3]. Besides, the Ratio IC50 in the assay filed under Homo sapiens was 2.
In the case of `Cn1cc(-c2cnc3[nH]cc(-c4cnn(Cc5cccc(C#N)c5)c4)c3c2)cn1`, the figures for the IC50 (with KARPAS-299; in [1]; in [2]) were 1610 nM, 32 nM and 150 nM, respectively. Further, the inhibition in assay [3] is 85%.
Consider `Cc1nn(Cc2cccc(F)c2)c(C)c1-c1c[nH]c2ncc(-c3cnn(C)c3)cc12`, for which the IC50 in [1] was found to be 31 nM; in assay [2], 275 nM. In addition, in the assay filed under Homo sapiens, the Ratio IC50 came to 11.
In the case of `Cc1nn(Cc2cc(F)ccc2F)c(C)c1-c1c[nH]c2ncc(-c3cnn(C)c3)cc12`, the IC50 in [1] was determined as 63 nM; in [2], 428 nM. The Ratio IC50 in the assay listed under Homo sapiens turned out to be 3.
`Cn1cc(-c2cnc3[nH]cc(-c4cnn(Cc5ccc(F)c(F)c5)c4)c3c2)cn1`: the IC50 in [9] worked out at 986 nM; in the assay on KARPAS-299 it was 2260 nM; in [10] it was 3300 nM; in assay [1] it was 84 nM; in assay [2], 379 nM. Besides, the inhibition result was “Dose-dependent effect” in [10] and 84% in assay [3].
`Cn1cc(-c2cnc3[nH]cc(-c4cnn(Cc5ccc(F)cc5)c4)c3c2)cn1`: the IC50 stood at 3010 nM in assay [9]; 1780 nM in the assay on KARPAS-299; 3910 nM in assay [10]; 70 nM in assay [1]; 256 nM in assay [2]. Moreover, the inhibition result in [10] is “Dose-dependent effect”; in assay [3] it was 74%.
Regarding `Cn1cc(-c2cnc3[nH]cc(-c4cnn(Cc5ccccc5F)c4)c3c2)cn1`, the IC50 in the assay with KARPAS-299 was found to be 2090 nM; in assay [1], 85 nM; in assay [2] it was 223 nM. This compound came in with an inhibition in assay [3] of 64%.
For `Cn1cc(-c2cnc3[nH]cc(-c4cnn(Cc5cc(F)ccc5F)c4)c3c2)cn1`, the half-maximal inhibitory concentration (IC50) turned out to be 1590 nM in [9]; 1200 nM in the assay with KARPAS-299; 900 nM in assay [10]; 29 nM in assay [1]; 124 nM in [2]. For the same compound, the inhibition result was “Dose-dependent effect” in [10] and 75% in [3].
Turning to `Cn1cc(-c2cnc3[nH]cc(-c4cnn(Cc5cccc(O)c5)c4)c3c2)cn1`, the figures for the IC50 (in the assay with KARPAS-299; in [1]; in assay [2]) were 3360 nM, 41 nM and 200 nM, respectively. The inhibition in assay [3] was determined as 93%.
Take `Cn1cc(-c2cnc3[nH]cc(-c4cnn(Cc5cccc(C(=O)O)c5)c4)c3c2)cn1`: the half-maximal inhibitory concentration (IC50) with KARPAS-299 is more than 10000 nM; in assay [1], 98 nM; in assay [2] it was 811 nM.
